In assay [1] the test system is HL-60. The assay is described as follows: Standard thymidine incorporation assay (TdR) was carried out for 48 hr and involved a 24-h pulse of [3H]- thymidine (n=5) and ID50 value was evaluated. The format is functional. To be noted: Homo sapiens, read-out: ID50 (the source's name). In outline: (§1)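 HL-60 human promyelocytic leukemia cells in RPMI 1640 with 10% heat-inactivated FBS, 37 °C, 5% CO2. Log-phase cells seeded at 5 × 10^4/well with inhibitor dilutions from ethanol stocks (1 or 10 mg/mL). At 24 h, pulsed with 1.0 μCi [methyl-3H]thymidine (6.7 Ci/mmol) for a further 24 h. Harvested onto glass fiber filters and counted by liquid scintillation as % of control. Quadruplicate determinations. Values in μM.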

Assay [2] has as its system HL-60. The assay is described as follows: Trypan blue exclusion assay (TB) was carried out for 48 hr and the in vitro ID50 value was evaluated in the HL-60 leukemic cell system (n=4). The assay is classed as functional. To be noted: Homo sapiens, HL-60, 48 h; read-out: ID50 (the source's name). In outline: (§2)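 HL-60 human promyelocytic leukemia cells were grown in suspension in RPMI 1640 with 10% heat-inactivated FBS, penicillin/streptomycin, 2 mM L-glutamine and 0.22% NaHCO3 at 37 °C under 5% CO2. Cells at 5 × 10^5/mL were exposed to various inhibitor concentrations diluted from ethanol stocks into medium for 48 h. Trypan blue in PBS was then added and viable cells were counted by hemocytometer. Triplicate determinations; values in μM.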

Assay [3] concerns HL-60. The assay is described as follows: Standard thymidine incorporation assay (TdR) was carried out for 48 hr and involved a 24-h pulse of [3H]- thymidine (n=1) and ID50 value was evaluated. The format is functional. To be noted: Homo sapiens, read-out: ID50 (the source's name). Put shortly:
as §1

Assay [4] has as its system HL-60. The assay is described as follows: Trypan blue exclusion assay (TB) was carried out for 48 hr and the in vitro ID50 value was evaluated in the HL-60 leukemic cell system (n=1). The format is functional, Homo sapiens. To be noted: read-out: ID50 (the source's name). In outline: as §2
Assay [5] relates to HL-60. The assay is described as follows: Standard thymidine incorporation assay (TdR) was carried out for 48 hr and involved a 24-h pulse of [3H]- thymidine (n=2) and ID50 value was evaluated. To be noted: Homo sapiens, read-out: ID50 (the source's name). The assay is classed as functional. Put shortly: as §1
In assay [6] the test system is HL-60. The assay is described as follows: Trypan blue exclusion assay (TB) was carried out for 48 h and the in vitro ID50 value was evaluated in the HL-60 leukemic cell system (n=3). The assay is classed as functional. To be noted: Homo sapiens, HL-60, 48 h; read-out: ID50 (the source's name). Put shortly: as §2
Assay [7] has as its system HL-60. The assay is described as follows: Standard thymidine incorporation assay (TdR) was carried out for 48 hr with an 8 hr pulse of [3H]- thymidine (TdR8) (n=3) and ID50 value was evaluated. The assay is classed as functional. To be noted: Homo sapiens, read-out: ID50 (the source's name). Put shortly: (§3)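 HL-60 leukemia suspension cultures grown in RPMI 1640/10% FBS at 37 °C, 5% CO2. Cells seeded at 5 × 10^4/well with inhibitors diluted from ethanol stocks. 48-h exposure, with 1.0 μCi [methyl-3H]thymidine (6.7 Ci/mmol) added for the last 8 h. Filter-harvested cells counted by liquid scintillation, uptake expressed as percent of control. Quadruplicate determinations. Results in μM.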

In assay [8] the test system is HL-60. The assay is described as follows: Standard thymidine incorporation assay (TdR) was carried out for 48 hr with an 8 hr pulse of [3H]- thymidine (TdR8) (n=5) and ID50 value was evaluated. The assay is classed as functional. To be noted: Homo sapiens, read-out: ID50 (the source's name). In outline:
as §3

Assay [9] deals with HL-60. The assay is described as follows: Standard thymidine incorporation assay (TdR) was carried out for 48 hr and involved a 24-h pulse of [3H]- thymidine (n=3) and ID50 value was evaluated. The assay is classed as functional. To be noted: Homo sapiens, read-out: ID50 (the source's name). In outline: as §1
For assay [10], the system named is HL-60. The assay is described as follows: Standard thymidine incorporation assay (TdR) was carried out for 48 hr with an 8 hr pulse of [3H]- thymidine (TdR8) (n=4) and ID50 value was evaluated. To be noted: Homo sapiens, read-out: ID50 (the source's name). The assay is classed as functional. Put shortly: as §3
For assay [11], the system named is HL-60. The assay is described as follows: Standard thymidine incorporation assay (TdR) was carried out for 48 hr with an 8 hr pulse of [3H]- thymidine (TdR8) (n=1) and ID50 value was evaluated. The assay is classed as functional. To be noted: Homo sapiens, read-out: ID50 (the source's name). Put shortly: as §3
For assay [12], the system named is HL-60. The assay is described as follows: Standard thymidine incorporation assay (TdR) was carried out for 48 hr with an 8 hr pulse of [3H]- thymidine (TdR8) (n=16) and ID50 value was evaluated. The assay is classed as functional. To be noted: Homo sapiens, read-out: ID50 (the source's name). In outline: as §3
The subject of assay [13] is HL-60. The assay is described as follows: Standard thymidine incorporation assay (TdR) was carried out for 48 hr and involved a 24-h pulse of [3H]- thymidine (n=21) and ID50 value was evaluated. The assay is classed as functional. To be noted: Homo sapiens, read-out: ID50 (the source's name). In outline:
as §1

Assay [14] relates to HL-60. The assay is described as follows: Trypan blue exclusion assay (TB) was carried out for 48 hr and the in vitro ID50 value was evaluated in the HL-60 leukemic cell system (n=33). The format is functional. To be noted: Homo sapiens, HL-60, 48 h; read-out: ID50 (the source's name). In outline:
as §2

On to `CCCCCCCCCCCCCCCCCC(=O)NCC(COP(=O)([O-])OCC[N+](C)(C)C)OCC` (stereo unspecified), for which the IC50 is 3.3 µM in assay [1] and 1.64 µM in assay [2].
As to `CCCCCCCCCCCCCCCCSCC(C[N+](C)(C)CCO)OCCCCCC` (stereo unspecified), the IC50 in [3] amounted to 7.15 µM.
For `CCCCCCCCCCCCCCCCSCC(COP(=O)(O)OCC[N+](CC)(CC)CC)OCC` (stereo unspecified), the IC50 in [4] (Homo sapiens, HL-60, 48 h) came out at 3.31 µM.
As for `CCCCCCCCCCCCCCCCSCC(C[n+]1ccsc1)OC` (stereo unspecified), the IC50 in [4] (Homo sapiens, HL-60, 48 h) came out at 8.75 µM; in [5], 7.17 µM.
With `CCCCCCCCCCCCCCCCSCC[n+]1ccccc1`, the IC50 in assay [3] turned out to be 2.28 µM.
Same read-out and setting: then `CCCCCCCCCCCCCCCCSCC[N+](C)(C)CCO`, with 3.95 µM.
Consider `CCCCCCCCCCCCCCCCCCOCC(C[N+]1(C)CCC(O)CC1)OCC` (stereo unspecified), for which the IC50 in [5] worked out at 4.3 µM.
Regarding `CCCCCCCCOCC(C[N+](C)(C)C)OC` (stereo unspecified), the IC50 was found to be 21.2 µM in assay [6] and 27 µM in [7].
As for `CCCCCCCCCCCCCCCCOCC(C[S+](C)CCO)OC` (stereo unspecified), the results for the IC50 in assay [6], in assay [8] and in assay [9] were 2.49 µM, 2.03 µM and 2.01 µM, respectively.
With `CCCCCCCCCCCCCCCCSCCC[N+]1(C)CCC(O)C1` (stereo unspecified), in assay [3], the IC50 was 3.77 µM.
On the same count and under the same terms, then `CCCCCCCCCCCCCCCCSCC(COC)C[N+](C)(C)CCCO` (stereo unspecified), with 3.46 µM.
With `CCCCCCCCCCCCCCCCOCC(CSCC[N+](C)(C)C)OC` (stereo unspecified), the values for the IC50 in assay [10], in [6] and in [5] were 1.85 µM, 2.23 µM and 2.4 µM, respectively.
Take `CCCCCCCCCCCCCCCCCC(=O)NCC(COP(=O)([O-])OCC[N+](C)(C)C)OCCCCCCCCCCCCCC` (stereo unspecified): the IC50 in assay [9] was > 100 µM.
Consider `CCCCCCCCCCCCCCCCOCC(C[n+]1cccc(CO)c1)OC` (stereo unspecified), for which the results for the IC50 in [10], in assay [5] and in assay [2] were 0.85 µM, 1.68 µM and 1.07 µM, respectively.
As for `CCCCCCCCCCCCCCCCCCOCC(C[N+]1(C)CCOCC1)OCC` (stereo unspecified), the IC50 is 2.92 µM in [4] (Homo sapiens, HL-60, 48 h) and 3.92 µM in [5].
Take `CCCCCCCCCCCCCCCCSCC(COC)C[N+](C)(C)C` (stereo unspecified): the IC50 in assay [3] came to 3.52 µM.
With `CCCCCCCCCCCCCCCCSCC(C[N+](C)(C)C)OCCCCC` (stereo unspecified), the IC50 in [4] (Homo sapiens, HL-60, 48 h) is 6.14 µM; in assay [11], 5.02 µM; in [3], 4.97 µM.
For `CCCCCCCCCCCCCCCCSCC(COP(=O)([O-])OCC[N+](C)(C)C)OCC` (stereo in doubt; 2), the results for the IC50 in assay [4], in assay [7] and in assay [9] were 2.25 µM, 3.11 µM and 2.19 µM, respectively.
As to `CCCCCCCCCCCCCCCCSCC(COP(=O)([O-])OCC[N+](C)(C)C)OCC` (stereo in doubt; 5), the IC50 in [4] worked out at 6.75 µM.
In the case of `CCCCCCCCCCCCCCCCCCOCC(COP(=O)([O-])OCC[N+](C)(C)C)OC` (stereo unspecified) [EDELFOSINE], the IC50 in [12] was 2.41 µM; in [13] it was 2.38 µM; in [14], 2.48 µM.

For the origin of these results see ChEMBL document CHEMBL1126734, “Synthesis of phosphocholine and quaternary amine ether lipids and evaluation of in vitro antineoplastic activity” (1993).
